# In ChEMBL document CHEMBL6134765, “Rapid identification of novel indolylarylsulfone derivatives as potent HIV-1 NNRTIs via miniaturized CuAAC click-chemistry-based combinatorial libraries” (RSC Med Chem, 2025):
# Columns and labels:
# [1] = biological target: Human immunodeficiency virus type 1 reverse transcriptase (Human immunodeficiency virus 1) (UniProt Q72547); test: Inhibition of recombinant HIV-1 reverse transcriptase at 0.66 mM incubated for 1 hr by ELISA relative to control
# In short: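 Each library compound was tested directly as the crude click mixture (diluted in DMSO to 2 mM per well) against HIV-1 RT at 0.66 mM, using an ELISA-based RT kit following the kit protocol. Blank controls held DMSO, TBTA, CuSO4·5H2O and sodium ascorbate. Inhibition is expressed as a percentage.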
# [2] = Selectivity index, ratio of CC50 for cytotoxicity against human MT4 cells to EC50 for antiviral activity against wild-type HIV-1 IIIB infected in human MT4 cells; type: toxicity, cell-based; details: read-out: Ratio CC50/EC50
# In short: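 Selectivity index is calculated as CC50 (mock-infected MT-4, MTT) divided by EC50 (HIV-1 IIIB protection of MT-4, MTT).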
# [3] = test system: Human immunodeficiency virus 1; test: Antiviral activity against HIV-1 harboring Y188L mutant infected in human MT4 cells assessed as inhibition of virus induced cytotoxicity incubated for 5 days by spectrophometry based MTT assay; type: functional, organism-based; details: Human immunodeficiency virus 1, MT4, 120 h
# In short: (§1)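 MT-4 cells (from Dr. N. Yamamoto, Yamaguchi University) infected with single-mutant (L100I, K103N, Y181C, Y188L, E138K) or double-mutant (F227L/V106A; RES056 = K103N/Y181C) HIV-1 strains. Protection against virus-induced cytotoxicity was read by the MTT method. EC50 is the concentration giving 50% protection of the cell cultures.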
# [4] = Cytotoxicity against human MT4 cells assessed as reduction in cell viability incubated for 5 days by MTT assay; type: toxicity, cell-based; details: time 5 day
# In short: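 Mock-infected MT-4 cultures were read by MTT for cell viability. CC50 is the concentration that reduces viability by 50%.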
# [5] = test system: Human immunodeficiency virus 2; test: Antiviral activity against HIV-2 ROD infected in human MT4 cells incubated for 5 days by spectrophotometry based MTT assay; type: functional, organism-based; details: Human immunodeficiency virus 2, ROD, MT4, 120 h
# In short: (§2)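 MTT protection assay in MT-4 cells infected with HIV-1 IIIB or HIV-2 ROD. EC50 is the compound concentration giving 50% protection of the cultures against virus-induced cytotoxicity.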
# [6] = test system: Human immunodeficiency virus 1; test: Antiviral activity against HIV-1 harboring Y181C mutant infected in human MT4 cells assessed as inhibition of virus induced cytotoxicity incubated for 5 days by spectrophometry based MTT assay; type: functional, organism-based; details: Human immunodeficiency virus 1, MT4, 120 h; in short: as §1
# [7] = test system: Human immunodeficiency virus 1; test: Antiviral activity against HIV-1 harboring K103N mutant infected in human MT4 cells assessed as inhibition of virus induced cytotoxicity incubated for 5 days by spectrophometry based MTT assay; type: functional, organism-based; details: Human immunodeficiency virus 1, MT4, 120 h; in short: as §1
# [8] = test system: Human immunodeficiency virus 1; test: Antiviral activity against HIV-1 harboring E138K mutant infected in human MT4 cells assessed as inhibition of virus induced cytotoxicity incubated for 5 days by spectrophometry based MTT assay; type: functional, organism-based; details: Human immunodeficiency virus 1, MT4, 120 h; in short: as §1
# [9] = test system: Human immunodeficiency virus 1; test: Antiviral activity against HIV-1 harboring F227L/V106A double mutant infected in human MT4 cells assessed as inhibition of virus induced cytotoxicity incubated for 5 days by spectrophometry based MTT assay; type: functional, organism-based; details: Human immunodeficiency virus 1, MT4, 120 h; in short: as §1
# [10] = test system: Human immunodeficiency virus 1; test: Antiviral activity against HIV-1 harboring L100I mutant infected in human MT4 cells assessed as inhibition of virus induced cytotoxicity incubated for 5 days by spectrophometry based MTT assay; type: functional, organism-based; details: Human immunodeficiency virus 1, MT4, 120 h; in short: as §1
# [11] = test system: Human immunodeficiency virus 1; test: Antiviral activity against wild-type HIV-1 IIIB infected in human MT4 cells incubated for 5 days by spectrophometry based MTT assay; type: functional, organism-based; details: Human immunodeficiency virus 1, IIIB, MT4, 120 h; in short: as §2
# [12] = test system: Human immunodeficiency virus 1; test: Antiviral activity against HIV-1 harboring RES056 mutant infected in human MT4 cells assessed as inhibition of virus induced cytotoxicity incubated for 5 days by spectrophometry based MTT assay; type: functional, organism-based; details: Human immunodeficiency virus 1, MT4, 120 h; in short: as §1
smiles,measurement,setting,value
COc1cccc(Cn2cc(CNC(=O)c3[nH]c4ccc(Cl)cc4c3S(=O)(=O)c3cc(C)cc(C)c3)nn2)c1,inhibition,[1],< 85%
Nc1ccn([C@@H]2CS[C@H](CO)O2)c(=O)n1 [LAMIVUDINE],selectivity ratio,[2],> 17
same,EC50,[3],3560 nM
same,CC50 at 120 h,[4],> 87200 nM
Cc1cc(C)cc(S(=O)(=O)c2c(C(=O)NCc3cn(CCc4ccccc4)nn3)[nH]c3ccc(Cl)cc23)c1,EC50,[5],> 4690 nM
same,selectivity ratio,[2],1080
same,EC50,[6],2510 nM
same,EC50,[3],> 162000 nM
same,EC50,[7],540 nM
same,EC50,[8],870 nM
same,EC50,[9],4330 nM
same,inhibition,[1],> 85%
same,CC50 at 120 h,[4],162000 nM
same,EC50,[10],1000 nM
same,EC50,[11],150 nM
same,EC50,[12],> 4690 nM
Cc1cc(C)cc(S(=O)(=O)c2c(C(=O)NCc3cn(Cc4ccc([N+](=O)[O-])cc4)nn3)[nH]c3ccc(Cl)cc23)c1,inhibition,[1],< 85%
COc1ccccc1Cn1cc(CNC(=O)c2[nH]c3ccc(Cl)cc3c2S(=O)(=O)c2cc(C)cc(C)c2)nn1,inhibition,[1],< 85%
Cc1cc(C)cc(S(=O)(=O)c2c(C(=O)NCc3cn(Cc4ccc(S(N)(=O)=O)cc4)nn3)[nH]c3ccc(Cl)cc23)c1,inhibition,[1],< 85%
Cc1cc(C)cc(S(=O)(=O)c2c(C(=O)NCc3cn(-c4ccc(C(=O)O)cc4)nn3)[nH]c3ccc(Cl)cc23)c1,inhibition,[1],< 85%
Cc1cc(C)cc(S(=O)(=O)c2c(C(=O)NCc3cn(Cc4ccc5ccccc5c4)nn3)[nH]c3ccc(Cl)cc23)c1,inhibition,[1],< 85%
Cc1cc(C)cc(S(=O)(=O)c2c(C(=O)NCc3cn(CCCc4ccccc4)nn3)[nH]c3ccc(Cl)cc23)c1,EC50,[5],> 117000 nM
same,selectivity ratio,[2],302
same,EC50,[6],2710 nM
same,EC50,[3],> 117000 nM
same,EC50,[7],3250 nM
same,EC50,[8],1390 nM
same,EC50,[9],9700 nM
same,inhibition,[1],> 85%
same,CC50 at 120 h,[4],117000 nM
same,EC50,[10],1870 nM
same,EC50,[11],390 nM
same,EC50,[12],> 117000 nM
Cc1cc(C)cc(S(=O)(=O)c2c(C(=O)NCc3cn(CSc4ccccc4)nn3)[nH]c3ccc(Cl)cc23)c1,EC50,[5],> 221000 nM
same,selectivity ratio,[2],> 5510
same,EC50,[6],670 nM
same,EC50,[3],15800 nM
same,EC50,[7],240 nM
same,EC50,[8],180 nM
same,EC50,[9],810 nM
same,inhibition,[1],> 85%
same,CC50 at 120 h,[4],> 221000 nM
same,EC50,[10],150 nM
same,EC50,[11],40 nM
same,EC50,[12],> 221000 nM
Cc1cc(C)cc(S(=O)(=O)c2c(C(=O)NCc3cn(CC(=O)Nc4ccc(S(C)(=O)=O)cc4)nn3)[nH]c3ccc(Cl)cc23)c1,inhibition,[1],< 85%
"Cc1cc(C)cc(S(=O)(=O)c2c(C(=O)NCc3cn([C@H]4C[C@H](n5cc(C)c(=O)[nH]c5=O)O[C@@H]4CO)nn3)[nH]c3ccc(Cl)cc23)c1 (single isomer, unassigned)",inhibition,[1],< 85%
Cc1cn([C@H]2C[C@H](N=[N+]=[N-])[C@@H](CO)O2)c(=O)[nH]c1=O [ZIDOVUDINE],selectivity ratio,[2],> 397
same,EC50,[9],9 nM
same,CC50 at 120 h,[4],> 7480 nM
same,EC50,[11],19 nM
same,EC50,[12],2 nM
Cc1ccc(Cn2cc(CNC(=O)c3[nH]c4ccc(Cl)cc4c3S(=O)(=O)c3cc(C)cc(C)c3)nn2)cc1,inhibition,[1],< 85%
Cc1cc(C)cc(S(=O)(=O)c2c(C(=O)NCc3cn(Cc4cccc5ccccc45)nn3)[nH]c3ccc(Cl)cc23)c1,EC50,[5],> 214000 nM
same,selectivity ratio,[2],> 3510
same,EC50,[6],620 nM
same,EC50,[3],25000 nM
same,EC50,[7],700 nM
same,EC50,[8],240 nM
same,EC50,[9],1990 nM
same,inhibition,[1],> 85%
same,CC50 at 120 h,[4],> 214000 nM
same,EC50,[10],300 nM
same,EC50,[11],61 nM
same,EC50,[12],113000 nM
COC(=O)Cn1cc(CNC(=O)c2[nH]c3ccc(Cl)cc3c2S(=O)(=O)c2cc(C)cc(C)c2)nn1,EC50,[5],> 6460 nM
same,selectivity ratio,[2],143
same,EC50,[6],800 nM
same,EC50,[3],11700 nM
same,EC50,[7],140 nM
same,EC50,[8],170 nM
same,EC50,[9],1070 nM
same,inhibition,[1],> 85%
same,CC50 at 120 h,[4],6460 nM
same,EC50,[10],220 nM
same,EC50,[11],45 nM
same,EC50,[12],> 6460 nM
Cc1cc(C)cc(S(=O)(=O)c2c(C(=O)NCc3cn(Cc4ccc(C#N)cc4)nn3)[nH]c3ccc(Cl)cc23)c1,inhibition,[1],< 85%
Cc1cc(C)cc(S(=O)(=O)c2c(C(=O)NCc3cn(Cc4ccccc4C#N)nn3)[nH]c3ccc(Cl)cc23)c1,inhibition,[1],< 85%
Cc1cc(C)cc(S(=O)(=O)c2c(C(=O)NCc3cn(-c4ccc5c(c4)OCO5)nn3)[nH]c3ccc(Cl)cc23)c1,inhibition,[1],< 85%
Cc1cc(C)cc(S(=O)(=O)c2c(C(=O)NCc3cn(Cc4ccccc4C)nn3)[nH]c3ccc(Cl)cc23)c1,inhibition,[1],< 85%
Cc1cc(C#N)cc(C)c1Oc1nc(Nc2ccc(C#N)cc2)nc(N)c1Br [ETRAVIRINE],selectivity ratio,[2],> 1640
same,EC50,[9],18 nM
same,CC50 at 120 h,[4],> 6330 nM
same,EC50,[12],38 nM
Cc1cc(C)cc(S(=O)(=O)c2c(C(=O)NCc3cn(CCc4ccsc4)nn3)[nH]c3ccc(Cl)cc23)c1,inhibition,[1],< 85%
Cc1cc(C)cc(S(=O)(=O)c2c(C(=O)NCc3cn(Cc4cccc(Cl)c4)nn3)[nH]c3ccc(Cl)cc23)c1,inhibition,[1],< 85%
Cc1cc(C)cc(S(=O)(=O)c2c(C(=O)NCc3cn(CC(=O)N4CCCC4)nn3)[nH]c3ccc(Cl)cc23)c1,inhibition,[1],< 85%
Cc1cc(C)cc(S(=O)(=O)c2c(C(=O)NCc3cn(CCN4C(=O)c5ccccc5C4=O)nn3)[nH]c3ccc(Cl)cc23)c1,inhibition,[1],< 85%
COC(=O)c1cccc(-n2cc(CNC(=O)c3[nH]c4ccc(Cl)cc4c3S(=O)(=O)c3cc(C)cc(C)c3)nn2)c1,inhibition,[1],< 85%
Cc1cc(C)cc(S(=O)(=O)c2c(C(=O)NCc3cn(-c4ccc(C(=O)O)cc4Cl)nn3)[nH]c3ccc(Cl)cc23)c1,inhibition,[1],< 85%
Cc1cc(C)cc(S(=O)(=O)c2c(C(=O)NCc3cn(CC(=O)N4CCOCC4)nn3)[nH]c3ccc(Cl)cc23)c1,inhibition,[1],< 85%
Cc1cc(C)cc(S(=O)(=O)c2c(C(=O)NCc3cn(CC(=O)Nc4ccccc4)nn3)[nH]c3ccc(Cl)cc23)c1,inhibition,[1],< 85%
Cc1cc(C)cc(S(=O)(=O)c2c(C(=O)NCc3cn(Cc4ccc(Cl)cc4)nn3)[nH]c3ccc(Cl)cc23)c1,inhibition,[1],< 85%
Cc1cc(C)cc(S(=O)(=O)c2c(C(=O)NCc3cn(-c4cc5ccccc5s4)nn3)[nH]c3ccc(Cl)cc23)c1,inhibition,[1],< 85%
Cc1cccc(Cn2cc(CNC(=O)c3[nH]c4ccc(Cl)cc4c3S(=O)(=O)c3cc(C)cc(C)c3)nn2)c1,inhibition,[1],< 85%
Cc1cc(C)cc(S(=O)(=O)c2c(C(=O)NCc3cn(Cc4ccccc4Cl)nn3)[nH]c3ccc(Cl)cc23)c1,inhibition,[1],< 85%
Cc1ccnc2c1NC(=O)c1cccnc1N2C1CC1 [NEVIRAPINE],selectivity ratio,[2],> 92
same,EC50,[3],≥ 7700 nM
same,EC50,[9],≥ 5410 nM
same,CC50 at 120 h,[4],> 15000 nM
same,EC50,[12],> 15000 nM
Cc1cc(C)cc(S(=O)(=O)c2c(C(=O)NCc3cn(CC(=O)NC4CC4)nn3)[nH]c3ccc(Cl)cc23)c1,inhibition,[1],< 85%
Cc1cc(C)cc(S(=O)(=O)c2c(C(=O)NCc3cn(Cc4ccc(C(N)=O)cc4)nn3)[nH]c3ccc(Cl)cc23)c1,inhibition,[1],< 85%
